Measured values reported in ChEMBL document CHEMBL3232927 (J Med Chem, 2014).

Experiments:
[1] = Retention time of the compound up to by LC/MS analysis; type: physicochemical
Procedure, shortened: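 Reversed-phase LC/MS on a C18 (ODS) column, 5 μm, 4.6 × 150 mm, flow 1 mL/min. Gradient from 56/44 to 98/2 methanol/water containing 15 mM NH4OAc over 15 min, then a final hold.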

MDA-MB-231 = test: Cytotoxicity against human MDA-MB-231 cells after 72 hrs by MTT assay; type: functional, cell-based; details: MDA-MB-231, 72 h
Procedure, shortened: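 MDA-MB-231 cells grown in MEM with 10% FBS and 1% pen/strep at 37 °C, seeded at 8000 cells/well in MEM with 5% FBS. 10 mM DMSO stocks were serially diluted in MEM/5% FBS: 1–10 000 nM for PTX-silicates, 0.1–1000 for DTX-silicates. Exposure 72 h, then MTT added and absorbance at 490 nm read at 60 min. IC50 from nonlinear regression of log concentration vs response; median of the IC50 distribution within the 95% confidence interval.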

[2] = Half life of the compound at C2 position in acetone-d6/D2O/CF3CO2H at 0.01 M by NMR spectroscopy analysis; type: physicochemical
Procedure, shortened: (§1)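 Silicates dissolved in acetone/water 10:1 (v/v) containing 1% TFA (measured pH 1.2) at ambient temperature. Silicate ester cleavage followed over time by NMR spectroscopy.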

[3] = Half life of the compound at C7 position in acetone-d6/D2O/CF3CO2H at 0.01 M by NMR spectroscopy analysis; type: physicochemical; procedure, shortened: as §1

SMILES	Retention_time [1] [min]	t1/2 [2] [h]	t1/2 [3] [h]	IC50 (MDA-MB-231) [nM]
CC(=O)O[C@@]12CO[C@@H]1C[C@H](O)[C@@]1(C)C(=O)[C@H](O)C3=C(C)[C@@H](OC(=O)[C@H](O)[C@@H](NC(=O)OC(C)(C)C)c4ccccc4)C[C@@](O)([C@@H](OC(=O)c4ccccc4)[C@H]21)C3(C)C.O.O.O [DOCETAXEL]	10.9			1
CC(=O)O[C@@]12CO[C@@H]1C[C@H](O)[C@@]1(C)C(=O)[C@H](O)C3=C(C)[C@@H](OC(=O)[C@H](O[Si](OC(C)C)(OC(C)C)OC(C)C)[C@@H](NC(=O)OC(C)(C)C)c4ccccc4)C[C@@](O)([C@@H](OC(=O)c4ccccc4)[C@H]21)C3(C)C	15.9	4.33		0.2
CC(=O)O[C@H]1C(=O)[C@@]2(C)[C@H]([C@H](OC(=O)c3ccccc3)[C@]3(O)C[C@H](OC(=O)[C@H](O[Si](OC(C)=O)(OC(C)(C)C)OC(C)(C)C)[C@@H](NC(=O)c4ccccc4)c4ccccc4)C(C)=C1C3(C)C)[C@]1(OC(C)=O)CO[C@@H]1C[C@@H]2O		0.583		
CCO[Si](O[C@@H](C(=O)O[C@H]1C[C@@]2(O)[C@@H](OC(=O)c3ccccc3)[C@@H]3[C@]4(OC(C)=O)CO[C@@H]4C[C@H](O)[C@@]3(C)C(=O)[C@H](OC(C)=O)C(=C1C)C2(C)C)[C@@H](NC(=O)c1ccccc1)c1ccccc1)(OC(C)(C)C)OC(C)(C)C	16.1	200		260
CC(=O)O[C@H]1C(=O)[C@@]2(C)[C@H]([C@H](OC(=O)c3ccccc3)[C@]3(O)C[C@H](OC(=O)[C@H](O[Si](OC4CC(C)CCC4C(C)C)(OC4CC(C)CCC4C(C)C)OC4CC(C)CCC4C(C)C)[C@@H](NC(=O)c4ccccc4)c4ccccc4)C(C)=C1C3(C)C)[C@]1(OC(C)=O)CO[C@@H]1C[C@@H]2O (stereo partly specified)	24.5	1150		590
CC(=O)O[C@H]1C(=O)[C@@]2(C)[C@H]([C@H](OC(=O)c3ccccc3)[C@]3(O)C[C@H](OC(=O)[C@H](O[Si](OC(C)C)(OC(C)C)OC(C)C)[C@@H](NC(=O)c4ccccc4)c4ccccc4)C(C)=C1C3(C)C)[C@]1(OC(C)=O)CO[C@@H]1C[C@@H]2O	15.4	2		4.2
CCO[Si](OCC)(OCC)O[C@@H](C(=O)O[C@H]1C[C@@]2(O)[C@@H](OC(=O)c3ccccc3)[C@@H]3[C@]4(OC(C)=O)CO[C@@H]4C[C@H](O)[C@@]3(C)C(=O)[C@H](O)C(=C1C)C2(C)C)[C@@H](NC(=O)OC(C)(C)C)c1ccccc1	14.1	0.183		2.5
CC(=O)O[C@H]1C(=O)[C@]2(C)[C@@H](O[Si](OC(C)C)(OC(C)C)OC(C)C)C[C@H]3OC[C@@]3(OC(C)=O)[C@H]2[C@H](OC(=O)c2ccccc2)[C@]2(O)C[C@H](OC(=O)[C@H](O[Si](OC(C)C)(OC(C)C)OC(C)C)[C@@H](NC(=O)c3ccccc3)c3ccccc3)C(C)=C1C2(C)C	18.9	2.17	25	1600
CC(=O)O[C@H]1C(=O)[C@@]2(C)[C@H]([C@H](OC(=O)c3ccccc3)[C@]3(O)C[C@H](OC(=O)[C@H](O)[C@@H](NC(=O)c4ccccc4)c4ccccc4)C(C)=C1C3(C)C)[C@]1(OC(C)=O)CO[C@@H]1C[C@@H]2O [PACLITAXEL]	10.5			5.6
CCO[Si](O[C@@H](C(=O)O[C@H]1C[C@@]2(O)[C@@H](OC(=O)c3ccccc3)[C@@H]3[C@]4(OC(C)=O)CO[C@@H]4C[C@H](O)[C@@]3(C)C(=O)[C@H](O)C(=C1C)C2(C)C)[C@@H](NC(=O)OC(C)(C)C)c1ccccc1)(OC(C)(C)C)OC(C)(C)C	16.4	226.67		430
CC[Si](CC)(CC)O[C@@H](C(=O)O[C@H]1C[C@@]2(O)[C@@H](OC(=O)c3ccccc3)[C@@H]3[C@]4(OC(C)=O)CO[C@@H]4C[C@H](O)[C@@]3(C)C(=O)[C@H](OC(C)=O)C(=C1C)C2(C)C)[C@@H](NC(=O)c1ccccc1)c1ccccc1	15.4			220
CC(=O)O[C@H]1C(=O)[C@]2(C)[C@@H](O[Si](OC(C)C)(OC(C)C)OC(C)C)C[C@H]3OC[C@@]3(OC(C)=O)[C@H]2[C@H](OC(=O)c2ccccc2)[C@]2(O)C[C@H](OC(=O)[C@H](O)[C@@H](NC(=O)c3ccccc3)c3ccccc3)C(C)=C1C2(C)C	16.4		28.33	260

Now from value to compound, other results behind:

Retention_time [1] [min]	t1/2 [2] [h]	t1/2 [3] [h]	SMILES	IC50 (MDA-MB-231) [nM]
22.1	0.2		CCCCCCCCO[Si](OCCCCCCCC)(OCCCCCCCC)O[C@@H](C(=O)O[C@H]1C[C@@]2(O)[C@@H](OC(=O)c3ccccc3)[C@@H]3[C@]4(OC(C)=O)CO[C@@H]4C[C@H](O)[C@@]3(C)C(=O)[C@H](OC(C)=O)C(=C1C)C2(C)C)[C@@H](NC(=O)c1ccccc1)c1ccccc1	7
14.6		0.5	CCO[Si](OCC)(OCC)O[C@H]1C[C@H]2OC[C@@]2(OC(C)=O)[C@H]2[C@H](OC(=O)c3ccccc3)[C@]3(O)C[C@H](OC(=O)[C@H](O)[C@@H](NC(=O)c4ccccc4)c4ccccc4)C(C)=C([C@@H](OC(C)=O)C(=O)[C@]12C)C3(C)C	18
	0.3	3.33	CCCCCCCCO[Si](OCCCCCCCC)(OCCCCCCCC)O[C@H]1C[C@H]2OC[C@@]2(OC(C)=O)[C@H]2[C@H](OC(=O)c3ccccc3)[C@]3(O)C[C@H](OC(=O)[C@H](O[Si](OCCCCCCCC)(OCCCCCCCC)OCCCCCCCC)[C@@H](NC(=O)c4ccccc4)c4ccccc4)C(C)=C([C@@H](OC(C)=O)C(=O)[C@]12C)C3(C)C	280
16.6	0.0767	0.55	CCO[Si](OCC)(OCC)O[C@H]1C[C@H]2OC[C@@]2(OC(C)=O)[C@H]2[C@H](OC(=O)c3ccccc3)[C@]3(O)C[C@H](OC(=O)[C@H](O[Si](OCC)(OCC)OCC)[C@@H](NC(=O)c4ccccc4)c4ccccc4)C(C)=C([C@@H](OC(C)=O)C(=O)[C@]12C)C3(C)C	12
13.8	0.0617		CCO[Si](OCC)(OCC)O[C@@H](C(=O)O[C@H]1C[C@@]2(O)[C@@H](OC(=O)c3ccccc3)[C@@H]3[C@]4(OC(C)=O)CO[C@@H]4C[C@H](O)[C@@]3(C)C(=O)[C@H](OC(C)=O)C(=C1C)C2(C)C)[C@@H](NC(=O)c1ccccc1)c1ccccc1	8.3
24.6		2.5	CCCCCCCCO[Si](OCCCCCCCC)(OCCCCCCCC)O[C@H]1C[C@H]2OC[C@@]2(OC(C)=O)[C@H]2[C@H](OC(=O)c3ccccc3)[C@]3(O)C[C@H](OC(=O)[C@H](O)[C@@H](NC(=O)c4ccccc4)c4ccccc4)C(C)=C([C@@H](OC(C)=O)C(=O)[C@]12C)C3(C)C	290
